Reference: ChEMBL document CHEMBL4651341, “The discovery of a novel series of compounds with single-dose efficacy against juvenile and adult Schistosoma species” (PLoS Negl Trop Dis, 2021)
pEC50: −log10 of the molar value. Converted amounts (≈) assume the structure as drawn.

What was measured:
[1] = Mean volume of distribution at steady state in Swiss albino male mice at 1 mg/kg per compound (administered iv in a mixture of 5 compounds to 3 mice) assessed by LCMS/MS.; format: ADME, organism-based; conditions: mouse, in vivo, read-out: Volume
Outline: (§1)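 Male Swiss albino mice (~30 g), 3 per experiment, mostly dosed as mixtures of 5 compounds iv via the lateral tail vein. Vehicle: 10% DMSO/90% 50 mM Na2HPO4 with 0.5% Tween-80. Plasma stored at −20 °C and quantified by LC-MS after acetonitrile precipitation.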

Schistosoma mansoni [2] = assay: Concentration required to kill 50% of 21 day old worms 5 days after drug treatment.; format: functional, organism-based; conditions: Puerto Rican, 120 h
Outline: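 Juvenile S. mansoni (Puerto Rican strain) were perfused from CD1 mice 3 weeks post-infection and washed. They were cultured 6–8 per well in 200 µL DMEM with 2 mM glutamine, penicillin/streptomycin and 10% FCS at 37 °C, 5% CO2. Viability of individual worms was scored on day 5 after dosing (120 h).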

[3] = Concentration required to kill 50% HepG2 cells as detected by MTT staining; format: toxicity, cell-based; conditions: homo sapiens, read-out: TC50 (the source's name)
[4] = Mean time to peak plasma concentration in Swiss albino male mice at […] per compound (administered orally in a mixture of 5 compounds to 3 mice) assessed by LCMS/MS.; format: ADME, organism-based; conditions: mouse, po
Schistosoma mansoni [5] = assay: (§2) Concentration required to kill 50% of 42 day old worms 5 days after drug treatment.; format: functional, organism-based; conditions: Puerto Rican, 120 h
Outline: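 Adult S. mansoni were perfused from CD1 mice 6 weeks post-infection and washed. They were cultured 3 pairs per well in 1 mL DMEM with 2 mM glutamine, penicillin/streptomycin and 10% FCS […] at 37 °C, 5% CO2. Viability of individual worms was scored on day 5 (120 h).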

Schistosoma mansoni [6] = assay: Percentage of worms remaining following treatment of female CD1 mice infected with S. mansoni worms (21 day old - juvenile or 42 day old - adult) with compound by oral gavage. Worms were recovered by portal perfusion with citrate saline 8-14 days post treatment and counted. Percentages are from a mean of 5 or 6 animals.; format: functional, Mus musculus; set-up: concentration or dose not given beside the values
Outline: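 Female CD1 mice were infected subcutaneously with 150 cercariae and treated at day 21 (juvenile) or day 42 (adult). Single oral gavage, or two doses 12 h apart, given in 7% Tween-80/3% ethanol/water (sonicated) or in 1:19 DMSO:corn oil. Controls received vehicle only. Worm recoveries are group means, n = 5–6.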

[7] = Mean plasma concentration at 24h in Swiss albino male mice at […] per compound (administered orally in a mixture of 5 compounds to 3 mice) assessed by LCMS/MS.; format: ADME, organism-based; conditions: mouse, po
[8] = Mean observed clearance in Swiss albino male mice at 1 mg/kg per compound (administered iv in a mixture of 5 compounds to 3 mice) assessed by LCMS/MS.; format: ADME, organism-based; conditions: male, Swiss albino, mouse, in vivo, read-out: Clearance (converted)
Outline: (§3)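 Male Swiss albino mice (~30 g), 3 per experiment, mostly dosed as mixtures of 5 compounds iv via the lateral tail vein. Vehicle: 10% DMSO/90% 50 mM Na2HPO4 with 0.5% Tween-80. Blood sampled at 5, 15, 30 min and 1, 2, 4, 8, 24 h. Plasma stored at −20 °C and quantified by LC-MS after acetonitrile precipitation.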

[9] = Mean plasma concentration at 4h in Swiss albino male mice at […] per compound (administered orally in a mixture of 5 compounds to 3 mice) assessed by LCMS/MS.; format: ADME, organism-based; conditions: mouse, po
[10] = Concentration of drug in plasma at 4h following oral drug adminstration at given dose. Determined by LCMS/MS; format: ADME, organism-based; conditions: CD1, mouse
Outline: (§4)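 Plasma sampled from the mice of the efficacy experiments, each animal sampled once: one animal per group at 1, 4 and 8 h, two per group at 24 h. Plasma prepared by acetonitrile protein precipitation and analysed by LC-MS against a 10-point calibration line spiked in blank matrix, with QCs at three or more levels.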

[11] = Concentration of drug in plasma at 24h following oral drug adminstration at given dose. Determined by LCMS/MS; format: ADME, organism-based; conditions: CD1, mouse; outline: as §4
[12] = Percentage of parent compound remaining after incubation for 90 minutes with cyropreserved mouse hepatocytes at a concentration of 1uM compound and […], determined by LCMS; format: ADME, tissue-based, Hepatocyte; conditions: cryopreserved mouse hepatocytes, read-out: Stability
Outline: (§5)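 Compound was incubated at 1 µM final (2 µM working solution mixed 1:1 with hepatocyte suspension) in supplemented KHB pH 7.4. Conditions: 37 °C, 5% CO2, gentle mixing, duplicates. Reaction quenched with ice-cold acetonitrile containing standard; analysed by LC-MS/MS. % remaining = AUC at t / AUC at T0.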

[13] = Mean AUC inf in Swiss albino male mice at 1 mg/kg per compound (administered iv in a mixture of 5 compounds to 3 mice) assessed by LCMS/MS.; format: ADME, organism-based; conditions: male, Swiss albino, mouse, in vivo; outline: as §3
[14] = Solubility at 25 degC of compound (diluted from DMSO) in PBS at pH 7.4 determined after 24h (1h sonication, 22h shaking, 1h sonication) by LCMS/MS; format: physicochemical
[15] = Mean oral bioavailability in Swiss albino male mice at […] per compound (administered in a mixture of 5 compounds to 3 mice) assessed by LCMS/MS.; further: dose 2.5 mg/kg; format: ADME, organism-based; conditions: male, Swiss albino, mouse, in vivo, read-out: Bioavailability
[16] = Concentration required to kill 50% MRC-5 cells as detected by Alamar blue staining; format: toxicity, cell-based, MRC5; conditions: homo sapiens, read-out: TC50 (the source's name)
[17] = Concentration required to kill 50% MRC5 cells as detected by Alamar blue staining; conditions: homo sapiens, read-out: TC50 (the source's name)
[18] = Partition coefficient of compound between n-octanol and PBS (pH7.4); format: physicochemical; conditions: octanol/water, pH 7.4
Outline: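 Shake-flask method using octanol and PBS pH 7.4, each pre-saturated with the other. Compound was shaken 2 h at 850 rpm, 25 °C, then the phases were separated by centrifugation and both layers diluted and analysed by LC-MS/MS. LogD = log(octanol AUC × relative dilution / buffer AUC).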

Schistosoma japonicum = assay: as §2; format: functional, organism-based; conditions: Chinese, 120 h
[19] = Plasma protein binding determined at 1uM by LC-MS/MS.; format: ADME, cell-free
[20] = Plasma protein binding determined at 10uM by LC-MS/MS.; format: ADME, cell-free
Outline: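 Equilibrium dialysis of plasma spiked at 10 µM (0.1% DMSO) against PBS pH 7.4, 6 h at 37 °C, duplicates. Both chambers analysed by LC-MS/MS after acetonitrile precipitation. % free = buffer/plasma area ratio; recovery also calculated.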

Schistosoma haematobium = assay: Concentration required to kill 50% of 84 day old worms 5 days after drug treatment.; format: functional, organism-based; conditions: Egyptian, 120 h
[21] = Mean half-life in Swiss albino male mice at 1 mg/kg per compound (administered iv in a mixture of 5 compounds to 3 mice) assessed by LCMS/MS.; format: ADME, organism-based; conditions: mouse, in vivo; outline: as §1
[22] = Percentage of parent compound remaining after incubation for 30 minutes with cyropreserved mouse hepatocytes at a concentration of 1uM compound and […], determined by LCMS; format: ADME, tissue-based, Hepatocyte; conditions: cryopreserved mouse hepatocytes, read-out: Stability; outline: as §5
[23] = Percentage of parent compound remaining after incubation for 30 minutes with cyropreserved human hepatocytes at a concentration of 1uM compound and 1 million cells/uL, determined by LCMS/MS; format: ADME, tissue-based, Hepatocyte; conditions: cryopreserved human hepatocytes, read-out: Stability; outline: as §5
[24] = Plasma protein binding determined at 10uM by LC-MS/MS.; conditions: human

Structure (SMILES) | Vd [1] | pEC50 (Schistosoma mansoni [2]) | CC50 [3] | Tmax [4] | pEC50 (Schistosoma mansoni [5]) | Efficacy (Schistosoma mansoni [6]) | concentration at 24 h [7] | clearance [8] | concentration at 4 h [9] | concentration at 4 h [10] | concentration at 24 h [11] | remaining at 1.5 h, 1 µM [12] | AUC(0-inf) [13] | solubility kinetic at 24 h [14] | bioavailability [15] | CC50 [16] | Lipophilicity [18] | Binding ([20]; mouse) | remaining at 0.5 h, 1 µM [22] | further results
CCc1nc2cnc(-c3ccc(F)c(C(F)(F)F)c3)cn2c1-c1ccc2[nH]ncc2c1F | 1.37 L/kg | 7.06 | 13100 nM | 2 h | 7.35 | 89.6% | 21.4 ng/mL | 4.02 mL/min/kg | 676 ng/mL | 705 ng/mL | 50.5 ng/mL | 85% | 2080 ng·h/mL | 1.83 µM (≈ 0.811 µg/mL) | 82.7% | – | – | – | – | –
CC(C)c1cccc(-c2cn3c(-c4ccc(O)cc4)cnc3cn2)c1 | – | 5.82 | – | – | 5.87 | – | – | – | – | – | – | – | – | 0.383 µM (≈ 0.126 µg/mL) | – | 30000 nM | 3.62 = | – | – | CC50 [17]: > 30000 nM
COc1ccc(-c2c(C(C)C)nc3cnc(-c4cccc(C(F)(F)F)c4)cn23)cc1O | 5.13 L/kg | 7.18 | > 11100 nM | 0.25 h | > 7.09 | – | 0.1 ng/mL | 79.2 mL/min/kg | 3.5 ng/mL | – | – | – | 105 ng·h/mL | 2.11 µM (≈ 0.902 µg/mL) | 7.84% | 21900 nM | 3.63 = | 99.93% | 36.2% | pEC50 (Schistosoma japonicum): 7.07; Binding ([19]; human): 100%; Binding ([19]; mouse): 100%; pEC50 (Schistosoma haematobium): 7.21; half-life [21]: 1.92 h
Fc1ccc(-c2cn3c(-c4ccc5[nH]ncc5c4F)c(C4CC4)nc3cn2)cc1C(F)(F)F | 4.37 L/kg | 7.44 | 16100 nM | 1 h | 7.29 | 88% | 176 ng/mL | 3.43 mL/min/kg | 376 ng/mL | 75 ng/mL | 60.4 ng/mL | 79.5% | 2450 ng·h/mL | 1.42 µM (≈ 0.647 µg/mL) | 95.8% | – | 4.7 = | 100% | 81.9% | remaining at 0.5 h, 1 µM [23]: 95.2%; Binding ([20]; human): 100%; half-life [21]: 16.2 h
Oc1cc(F)c(-c2c(C3CC3)nc3cnc(-c4ccc(F)c(C(F)(F)F)c4)cn23)c(F)c1 | 1.94 L/kg | 7.47 | 8900 nM | 0.25 h | 7.35 | 75% | 151 ng/mL | 2.25 mL/min/kg | 680 ng/mL | 1040 ng/mL | 460 ng/mL | 53% | 3800 ng·h/mL | – | 69.6% | – | 4.34 = | 99.975% | 83.8% | remaining at 0.5 h, 1 µM [23]: 42.1%; Binding ([20]; human): 100%
COc1ccc(-c2cnc3cnc(-c4cccc(C(C)C)c4)cn23)cc1OC | – | 5.59 | – | – | 5.87 | – | – | – | – | – | – | – | – | 2.62 µM (≈ 0.978 µg/mL) | – | 27800 nM | 4.92 = | – | – | Binding [24]: 99.985%
COc1ccc(-c2cnc3cnc(-c4cccc(C(C)C)c4)cn23)cc1O | – | 6.31 | – | – | 6.58 | – | – | – | – | – | – | – | – | 2.29 µM (≈ 0.823 µg/mL) | – | 18600 nM | 3.56 = | – | 26.4% | CC50 [17]: 18600 nM
O=C(C1CCCCC1)N1CC(=O)N2CCc3ccccc3C2C1 (stereo not given) [PRAZIQUANTEL] | – | 5.33 | – | – | 6.52 | 79% | – | – | – | – | – | – | – | – | – | > 50000 nM | – | – | – | pEC50 (Schistosoma japonicum): 6.79; pEC50 (Schistosoma haematobium): 7.07
